# Active and inactive are the calls of the source.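 The calls were made as follows, unless noted: active = inhibition of the reporter signal at or above 50%; inactive = inhibition below 50%.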
# Key:
# [1] = inhibitors of TNFa-induced NFkB p65 translocation, primary screen, imaging, HUVEC, MLSMR starter and 10KST1 sets (AID 438;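 active = inhibition above 20% together with a positive visual image hit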;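 also: compound added about 3h40 before a 20 min TNFalpha stimulation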;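 as to inhibition: signal is the nuclear over cytoplasmic p65 intensity ratio per well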); settings: HUVEC TNFa-induced p65 nuclear translocation; cell count: measured here: nuclei count (cytotoxicity indicator), at 2.08 µM; inhibition: at 2 µM, stronger effect = higher value, 0% TNFa-plus-vehicle, 100% no-TNFa wells
# [2] = inhibitors of mutant huntingtin aggregation, primary screen, imaging, exon1htt(103Q)mCFP cells, high-content imaging (AID 483;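 active = visual image review flags a hit and inhibition of aggregation exceeds 20%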;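 also: compound exposure lasted 3 days before fixation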;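 as to nuclei count: percent of the per-plate median nuclei count of sample wells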); settings: exon1htt(103Q)mCFP cell line, aggregate imaging, at 2 µM; inhibition of aggregation: stronger effect = higher value; nuclei count: measured here: cell count, toxicity
# [3] = inhibitors of E-selectin induction by TNFa, primary screen, imaging, HUVEC, immunofluorescence, MLSMR starter and 10KST1 sets (AID 487;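 active = visually confirmed hit in the image check and inhibition above 20%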;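 as to inhibition: signal is fraction of cell area covered by stained E-selectin grains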;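 as to nuclei count: 100% = median nuclei count of all wells on the same plate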); settings: HUVEC TNFalpha-induced E-selectin immunofluorescence imaging, at 2 µM; inhibition: stronger effect = higher value; nuclei count: measured here: cell number, toxicity
# [4] = biological target: Voltage-gated potassium channel subunit beta-2 (Rattus norvegicus) (UniProt P62483); assay: KvBeta enzyme negative modulators, primary screen, biochemical, NADPH fluorescence (AID 622;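 active = fluorescence slope higher than the sample average by over 3 SD, cut at about -0.22 in these data, passing the limit was not always enough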;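 also: slope of raw intensity against log time taken from 70 to 1610 s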); settings: recombinant KvBeta, 4-cyanobenzaldehyde reduction, at 10 µM, stronger effect = higher value
# [5] = biological target: Voltage-gated potassium channel subunit beta-2 (Rattus norvegicus) (UniProt P62483); assay: KvBeta positive modulators, primary screen, biochemical, NADPH fluorescence (AID 623;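 active = NADPH fluorescence slope more negative than the mean of all samples by about 3 SD, 99.7% confidence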;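 also: fluorescence intensity change per second fitted from 20 to 320 s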); settings: Recombinant KvBeta, NADPH fluorescence decrease slope, 10 min; at 10 µM; stronger effect = lower value
# [6] = biological target: Muscarinic acetylcholine receptor M4 (Homo sapiens) (UniProt P08173); assay: compounds altering M4/GIRK thallium flux, either direction, primary screen, M4 allosteric agonist project, cell-based, HEK293 M4/GIRK, BTC-AM (AID 625;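 active = fluorescence slope after compound addition differing from the mean of all tested samples at 99.7% confidence, mostly higher but some lower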;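 also: thallium influx through GIRK channels coupled to M4 in HEK293 cells with BTC-AM dye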); settings: at 10 µM, actives lie on both sides
# Method in brief: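 assay system = HEK293 cells with M4 receptor and GIRK channels | medium = pH 7.3 thallium assay buffer | doses = 10 µM final, single point | timing = cells overnight at 37 °C, BTC-AM loading 1 h, reads 2 min total | signal = BTC-AM fluorescence, 1 Hz kinetic reads | read-out = post-addition slope, 15–24 s, of baseline-normalized fluorescence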
# [7] = inhibitors of Sendai virus-induced IRF3 signaling, primary screen, TLR/RLR signaling modifier project, cell-based, Sendai virus stimulus, luciferase, 10K MLSCN set (AID 602276;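 active = inhibition at or above 50% at 10 µM; inactive = inhibition below 50%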;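 also: firefly luciferase from ISG56 promoter only with Renilla not read in this screen; 0% = Sendai virus plus DMSO and 100% = medium plus DMSO without virus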); settings: HEK293 RL24 IRF3 luciferase reporter, at 10 µM, stronger effect = higher value
# [8] = inhibitors of poly I:C-induced TLR3 signaling, primary screen, cell-based, poly I:C stimulus, luciferase, 10K MLSCN set (AID 602277); settings: HEK293-TLR3 RL24 IRF3 luciferase reporter, at 10 µM, stronger effect = higher value
# Sequence of Muscarinic acetylcholine receptor M4 (Homo sapiens) (P08173 whole entry, looked up): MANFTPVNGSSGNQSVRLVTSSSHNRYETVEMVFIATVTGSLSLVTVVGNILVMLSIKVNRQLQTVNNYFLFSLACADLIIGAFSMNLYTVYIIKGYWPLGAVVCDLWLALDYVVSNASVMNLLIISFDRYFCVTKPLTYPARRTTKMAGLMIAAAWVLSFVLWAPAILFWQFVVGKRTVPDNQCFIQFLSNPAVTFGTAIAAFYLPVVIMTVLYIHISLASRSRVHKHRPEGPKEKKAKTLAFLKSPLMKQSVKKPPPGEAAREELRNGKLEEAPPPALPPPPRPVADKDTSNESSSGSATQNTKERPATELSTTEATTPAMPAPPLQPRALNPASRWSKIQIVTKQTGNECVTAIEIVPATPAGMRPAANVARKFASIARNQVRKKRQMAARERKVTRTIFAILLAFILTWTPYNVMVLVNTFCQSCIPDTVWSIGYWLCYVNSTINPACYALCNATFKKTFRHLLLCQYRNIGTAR
# Sequence of Voltage-gated potassium channel subunit beta-2 (Rattus norvegicus) (P62483 whole entry, looked up): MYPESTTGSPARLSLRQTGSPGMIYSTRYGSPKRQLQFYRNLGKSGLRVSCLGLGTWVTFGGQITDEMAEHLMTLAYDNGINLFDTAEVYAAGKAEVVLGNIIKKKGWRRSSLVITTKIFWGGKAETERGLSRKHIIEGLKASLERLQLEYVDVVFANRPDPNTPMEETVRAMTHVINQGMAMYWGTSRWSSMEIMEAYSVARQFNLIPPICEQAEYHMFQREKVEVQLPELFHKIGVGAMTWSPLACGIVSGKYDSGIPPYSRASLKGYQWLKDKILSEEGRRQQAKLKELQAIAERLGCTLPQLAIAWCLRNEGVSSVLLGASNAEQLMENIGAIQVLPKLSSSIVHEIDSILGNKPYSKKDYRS
Compound,cell count [1],inhibition [1],inhibition of aggregation [2],nuclei count [2] [%],inhibition [3],nuclei count [3] [%],fluorescence slope [4],NADPH fluorescence slope [5],fluorescence slope [6],inhibition [7],inhibition [8]
O=C(Nc1ccc(CN2CCOCC2)cc1)c1cc2ccccc2oc1=O,426,3.6% (inactive),-12.6% (inactive),118,-218% (inactive),146,-0.53 (inactive),-7.9e-05 (inactive),0.00463 (inactive),0.662% (inactive),29.5% (inactive)
Cc1cc(C(F)F)n2ncc(C(=O)NC3CCCCCC3)c2n1,354,0% (inactive),-4.8% (inactive),106,1.4% (inactive),113,-0.569 (inactive),-7.1e-05 (inactive),0.00445 (inactive),15.9% (inactive),15.5% (inactive)
CCOC(=O)c1cnc(-n2nc(C)cc2C)nc1NC(C)c1ccccc1 (stereo not drawn),605,-9.5% (inactive),8.7% (inactive),94.4,13.2% (inactive),93.5,-0.57 (inactive),-9.1e-05 (inactive),0.00529 (inactive),8.07% (inactive),0.674% (inactive)
CCOC(=O)C1C(=O)NC(SCC(=O)Nc2nccs2)=C(C#N)C1c1ccccc1OCC (stereo not drawn),605,-27.7% (inactive),-20.6% (inactive),120,20.7% (inactive),104,-0.454 (inactive),-3.1e-05 (inactive),0.00515 (inactive),19.6% (inactive),20.1% (inactive)
Cc1cc(NC(=O)C2CCCC2)nc2c1c(=O)oc1ccccc12,601,-3.4% (inactive),12.4% (inactive),98.2,-16.3% (inactive),106,-0.578 (inactive),-4.4e-05 (inactive),0.00687 (inactive),7.38% (inactive),9.88% (inactive)
O=C(Nc1ccccc1)N(CCN1CCOCC1)Cc1ccccc1F,665,-4.1% (inactive),-16.2% (inactive),101,-68% (inactive),96.7,-0.61 (inactive),1.5e-05 (inactive),0.00376 (inactive),-14.2% (inactive),-15.8% (inactive)
CC1CCCCN1CCNC(=O)c1ccc2c(=O)n(CCc3ccccc3)c(=O)[nH]c2c1 (stereo not drawn),105,116% (active),12.7% (inactive),91.2,-3.9% (inactive),119,-0.279 (inactive),-3.6e-05 (inactive),0.00585 (inactive),2.66% (inactive),-7.7% (inactive)
Nc1c(C(=O)NCCc2ccccc2)nnn1Cc1ccccc1,564,4.8% (inactive),24.6% (inactive),69.8,-6.5% (inactive),98.3,-0.571 (inactive),-4.3e-05 (inactive),0.00544 (inactive),-11.8% (inactive),-13.7% (inactive)
Cc1cc(C)c(C)c(S(=O)(=O)Nc2ccc(O)cc2)c1C,187,-8.6% (inactive),37.3% (active),87.5,-7.7% (inactive),74.8,-0.539 (inactive),-1.7e-05 (inactive),0.00478 (inactive),10.8% (inactive),18.5% (inactive)
Cc1noc(NS(=O)(=O)c2ccc(NC(=O)CCC3CCCC3)cc2)c1C,472,2.1% (inactive),-12.2% (inactive),83.5,-147% (inactive),115,-0.557 (inactive),-1.2e-05 (inactive),0.00725 (inactive),19.6% (inactive),11.2% (inactive)
Cc1cc(=O)oc2ccc(OCC(=O)N3CCC(C)CC3)cc12,400,-3.9% (inactive),-30.5% (inactive),103,-41.1% (inactive),104,-0.567 (inactive),-4.1e-05 (inactive),0.00366 (inactive),17.3% (inactive),8.48% (inactive)
Cc1ccc(-n2nc(-c3cccs3)cc2C(=O)NCC2CCCO2)c(C)c1 (stereo not drawn),490,-1.7% (inactive),-12.1% (inactive),15.1,-9.6% (inactive),110,-0.405 (inactive),-8.6e-05 (inactive),0.00713 (inactive),7.58% (inactive),20.7% (inactive)
CCC(=O)OC1(C#CCOc2ccc(OC)cc2)CCN(C)CC1,393,-6.5% (inactive),-20.2% (inactive),113,-43.3% (inactive),142,-0.61 (inactive),-2.5e-05 (inactive),0.00292 (inactive),17.8% (inactive),16% (inactive)
CC1(C)NC(=O)N(CC(O)CN(Cc2ccccc2)Cc2ccccc2)C1=O (stereo not drawn),606,9.2% (inactive),14% (inactive),84.4,-13% (inactive),113,-0.299 (inactive),-4e-05 (inactive),0.00564 (inactive),9.57% (inactive),21.2% (inactive)
CCOC(=O)c1cc2sccc2n1CC(=O)Nc1ccc2c(c1)OCCO2,513,-14.9% (inactive),-25.9% (inactive),108,12.2% (inactive),117,-0.61 (inactive),4.2e-06 (inactive),0.00667 (inactive),-5.94% (inactive),-4.31% (inactive)
COc1ccc(-c2ccc(CCC(=O)O)n2NC(=O)c2cccs2)cc1,645,-3.5% (inactive),-1.9% (inactive),108,-35.1% (inactive),131,-0.464 (inactive),-3.6e-05 (inactive),0.00607 (inactive),2.14% (inactive),42.4% (inactive)
O=c1[nH]c2ccccc2nc1NCCN1CCOCC1,404,-26.6% (inactive),-31.4% (inactive),98.9,-80.4% (inactive),134,-0.553 (inactive),-6.2e-05 (inactive),0.00364 (inactive),8.81% (inactive),1.66% (inactive)
COC(=O)c1c(N)n(-c2cc(OC)cc(OC)c2)c2nc3ccccc3nc12,700,9.4% (inactive),2.3% (inactive),84.9,28.6% (inactive),80,-0.0659 (inactive),-2.3e-05 (inactive),0.00491 (inactive),2.96% (inactive),-6.82% (inactive)
CCOC(=O)N1CCN(C(=O)C2CC(=O)N(Cc3ccc(OC)cc3)C2)CC1 (stereo not drawn),607,-14.6% (inactive),-1.6% (inactive),112,-28.6% (inactive),111,-0.566 (inactive),-1e-05 (inactive),0.0052 (inactive),13.3% (inactive),18.5% (inactive)
COC(=O)c1cn(C(=O)OC)c2ccccc12,447,-2.7% (inactive),10.2% (inactive),108,-17.8% (inactive),108,-0.593 (inactive),-8.8e-05 (inactive),0.00446 (inactive),13.8% (inactive),10.5% (inactive)
Cc1cc(NC(=O)CS(=O)(=O)c2cn(Cc3cccc(F)c3)c3ccccc23)no1,815,-6.6% (inactive),6.9% (inactive),116,-94.1% (inactive),107,-0.262 (inactive),-2.4e-05 (inactive),0.00574 (inactive),11.5% (inactive),0.399% (inactive)
CC(=O)NCCn1ccc2ccccc21,272,14.1% (inactive),17.6% (inactive),93,-55.1% (inactive),99.6,-0.518 (inactive),0.000103 (inactive),0.00841 (inactive),16.6% (inactive),20.7% (inactive)
Cc1ccc(-n2nnnc2SCC(=O)N2CCN(C(=O)c3ccco3)CC2)c(C)c1,731,-4.4% (inactive),27.6% (inactive),91,-5.5% (inactive),109,-0.568 (inactive),-5.4e-05 (inactive),0.00555 (inactive),1.61% (inactive),10.6% (inactive)
CN(C)c1ccc(/C=C/C(O)=C2/C(=O)N(C)C3(C)CC2c2ccccc2O3)cc1 (stereo not drawn),356,-0.4% (inactive),-5.2% (inactive),102,-68% (inactive),115,-0.521 (inactive),-2e-07 (inactive),0.0126 (active),1.4% (inactive),23.4% (inactive)
COCCn1nnnc1C(C(C)C)N(Cc1cccnc1)Cc1ccccc1Cl (stereo not drawn),526,2.1% (inactive),8.9% (inactive),108,-72.3% (inactive),111,-0.574 (inactive),1.3e-05 (inactive),0.00529 (inactive),9.31% (inactive),31.3% (inactive)
c1ccc(Cn2nnc3c(N4CCC5(CC4)OCCO5)ncnc32)cc1,382,-1.3% (inactive),0.3% (inactive),103,-346% (inactive),144,-0.522 (inactive),-5.2e-05 (inactive),0.00535 (inactive),3.41% (inactive),6.57% (inactive)
CCCn1cnc2c(c1=O)c1nc3ccccc3nc1n2Cc1ccccc1OC,499,-7.5% (inactive),4.9% (inactive),95,-68.4% (inactive),130,-0.483 (inactive),-1.8e-05 (inactive),0.00653 (inactive),-9.22% (inactive),101% (active)
Cc1cnc(C(=O)Nc2ccc(N3CCOCC3)cc2)cn1,392,3% (inactive),-7.7% (inactive),117,4.5% (inactive),101,-0.524 (inactive),-2.8e-05 (inactive),0.00612 (inactive),-19.8% (inactive),-62% (inactive)

# Reference: PubChem BioAssay
